According to ChEMBL document CHEMBL2016450, “Design, synthesis, and biological evaluation of chalcone oxime derivatives as potential immunosuppressive agents” (Bioorg Med Chem Lett, 2012):
The source made the active and inactive calls. No cut-off for these calls is given here.

How the values were obtained:
[1] = Selectivity index, ratio of CC50 for Balb/c mouse lymph node cells to IC50 for anti-CD3/[…] co-stimulated mouse Balb/c mouse lymph node cells; format: functional
In short: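 The selectivity index is CC50 on unstimulated lymph node cells divided by IC50 for proliferation of anti-CD3/anti-CD28 co-stimulated lymph node cells, both relative to control values.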

[2] = Cytotoxicity against Balb/c mouse lymph node cells after 48 hrs by MTT assay; format: cell-based
In short: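 Naïve lymph node cells; the CC50 is the concentration giving 50% cell survival. Cyclosporin A served as the reference control.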

[3] = Immunosuppressive activity in anti-CD3/[…] co-stimulated Balb/c mouse lymph node cells assessed as inhibition of cell proliferation after 72 hrs by ELISA; format: functional
In short: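 Lymph node cells co-stimulated with anti-CD3/anti-CD28. The IC50 is the concentration inhibiting proliferation by 50% relative to control values. Cyclosporin A served as the reference control.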

Mus musculus [4] = organism: Mus musculus; assay: Induction of apoptosis in anti-CD-3/[…] co-stimulated Balb/c mouse lymph node cells assessed as caspase 3 cleavage product p17 formation after 24 hrs by Western blot analysis; format: functional
In short: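 Anti-CD3/anti-CD28 co-stimulated lymph node cells were treated with compound across a dose series. Lysates were probed by Western blot with an anti-cleaved caspase-3 antibody that recognises the p17 cleavage fragment.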

[5] = Induction of apoptosis in anti-CD-3/[…] co-stimulated Balb/c mouse lymph node cells assessed as apoptotic cells at 10 ug/ml after 24 hrs by annexin V/PI staining-based flow cytometric analysis; format: functional
In short: (§1)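 Lymph node cells isolated from naïve mice were cultured with anti-CD3/anti-CD28 plus compound at 10, 20 or 40 µg/mL for 24 h. Cells were stained with Annexin V-FITC/PI and apoptotic cells were counted by flow cytometry.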

[6] = Induction of apoptosis in anti-CD-3/[…] co-stimulated Balb/c mouse lymph node cells assessed as apoptotic cells at 20 ug/ml after 24 hrs by annexin V/PI staining-based flow cytometric analysis; format: functional; in short: as §1
[7] = Induction of apoptosis in anti-CD-3/[…] co-stimulated Balb/c mouse lymph node cells assessed as apoptotic cells at 40 ug/ml after 24 hrs by annexin V/PI staining-based flow cytometric analysis; format: functional; in short: as §1
Mus musculus [8] = organism: Mus musculus; assay: Induction of apoptosis in anti-CD-3/[…] co-stimulated Balb/c mouse lymph node cells assessed as apoptotic cells after 24 hrs by annexin V/PI staining-based flow cytometric analysis; format: functional; in short: as §1
Mus musculus [9] = organism: Mus musculus; assay: Induction of apoptosis in anti-CD-3/[…] co-stimulated Balb/c mouse lymph node cells assessed as PARP cleavage at 10 to 40 ug/ml after 24 hrs by Western blot analysis; format: functional

Compound: COc1ccc(C(/C=C/c2ccc(Cl)cc2Cl)=N/O)cc1
- Ratio CC50/IC50 [1]: 2.24
- CC50 at 48 h [2]: 25 µM
- IC50 [3]: 11.2 µM

Compound: COc1ccc(C(/C=C/c2ccc(Cl)cc2)=N/O)cc1
- Ratio CC50/IC50 [1]: 25.31
- CC50 at 48 h [2]: 291 µM
- IC50 [3]: 11.5 µM

Compound: COc1ccc(C(/C=C/c2cccs2)=N/O)cc1
- Ratio CC50/IC50 [1]: 1.25
- CC50 at 48 h [2]: 10.6 µM
- IC50 [3]: 8.49 µM

Compound: COc1ccc(/C=C/C(=N\O)c2ccc(Br)cc2)cc1
- Ratio CC50/IC50 [1]: >4.75
- CC50 at 48 h [2]: 23.7 µM
- IC50 [3]: < 5 µM

Compound: O/N=C(\C=C\c1cccs1)c1ccc(Cl)cc1
- Ratio CC50/IC50 [1]: 1.23
- CC50 at 48 h [2]: 11.8 µM
- IC50 [3]: 9.59 µM

Compound: COc1ccc(C(/C=C/c2ccc(Br)cc2)=N/O)cc1
- Activity (Mus musculus [4]): Dose-dependent effect
- Activity [5]: 22.71%
- Activity [6]: 32.25%
- Activity [7]: 40.63%
- Activity (Mus musculus [8]): Dose-dependent effect
- Ratio CC50/IC50 [1]: 52.93
- CC50 at 48 h [2]: 737 µM
- IC50 [3]: 13.9 µM

Compound: COc1ccc(/C=C/C(=N\O)c2ccc(C)cc2)cc1
- Ratio CC50/IC50 [1]: 18.82
- CC50 at 48 h [2]: 117 µM
- IC50 [3]: 6.24 µM

Compound: COc1ccc(C(=O)/C=C/c2ccc(Br)cc2)cc1
- Ratio CC50/IC50 [1]: 3.73
- CC50 at 48 h [2]: 93.7 µM
- IC50 [3]: 25.1 µM

Compound: O/N=C(\C=C\c1ccc(F)cc1)c1ccc(Cl)cc1
- Ratio CC50/IC50 [1]: 1.08
- CC50 at 48 h [2]: 11.5 µM
- IC50 [3]: 10.6 µM

Compound: O/N=C(\C=C\c1ccc(F)cc1)c1ccc(Br)cc1
- Ratio CC50/IC50 [1]: 1.53
- CC50 at 48 h [2]: 20.3 µM
- IC50 [3]: 13.3 µM

Compound: O/N=C(\C=C\c1ccc(Cl)c(Cl)c1)c1ccc(Br)cc1
- CC50 at 48 h [2]: < 5 µM
- IC50 [3]: < 5 µM

Compound: O/N=C(\C=C\c1ccc(Cl)cc1)c1ccc(Cl)cc1
- Ratio CC50/IC50 [1]: 1.54
- CC50 at 48 h [2]: 14.1 µM
- IC50 [3]: 9.15 µM

Compound: COc1ccc(/C=C/C(=N\O)c2ccc(Cl)cc2)cc1
- Ratio CC50/IC50 [1]: 4.16
- CC50 at 48 h [2]: 24.3 µM
- IC50 [3]: 5.85 µM

Compound: COc1ccc(C(/C=C/c2ccc(F)cc2)=N/O)cc1
- Ratio CC50/IC50 [1]: 1.23
- CC50 at 48 h [2]: 13.5 µM
- IC50 [3]: 11 µM

Compound: O/N=C(\C=C\c1ccc(Cl)cc1)c1ccc(F)cc1
- Ratio CC50/IC50 [1]: 1.36
- CC50 at 48 h [2]: 14.8 µM
- IC50 [3]: 10.9 µM

Compound: O/N=C(\C=C\c1ccc(Cl)cc1)c1ccc(Br)cc1
- Ratio CC50/IC50 [1]: 1.68
- CC50 at 48 h [2]: 24.7 µM
- IC50 [3]: 14.7 µM

Compound: COc1ccc(/C=C/C(=N\O)c2ccc(OC)cc2)cc1
- Activity (Mus musculus [4]): Dose-dependent effect
- Activity [5]: 25.83%
- Activity [6]: 34.05%
- Activity [7]: 96.46%
- Activity (Mus musculus [8]): Dose-dependent effect
- Activity (Mus musculus [9]): Active
- Ratio CC50/IC50 [1]: 176.69
- CC50 at 48 h [2]: 2170 µM
- IC50 [3]: 12.3 µM

Compound: Cc1ccc(C(/C=C/c2ccc(Cl)cc2)=N/O)cc1
- Ratio CC50/IC50 [1]: 1.84
- CC50 at 48 h [2]: 21.3 µM
- IC50 [3]: 11.6 µM

Compound: Cc1ccc(C(/C=C/c2ccc(Cl)c(Cl)c2)=N/O)cc1
- Ratio CC50/IC50 [1]: 2.32
- CC50 at 48 h [2]: 14.7 µM
- IC50 [3]: 6.34 µM

Compound: O/N=C(\C=C\c1cccs1)c1ccc(Br)cc1
- Ratio CC50/IC50 [1]: 1.38
- CC50 at 48 h [2]: 15.3 µM
- IC50 [3]: 11.2 µM

Compound: COc1ccc(/C=C/C(=O)c2ccc(OC)cc2)cc1 [4,4'-DIMETHOXYCHALCONE]
- Ratio CC50/IC50 [1]: 75.98
- CC50 at 48 h [2]: 1790 µM
- IC50 [3]: 23.6 µM

Compound: Cc1ccc(C(/C=C/c2ccc(Br)cc2)=N/O)cc1
- Ratio CC50/IC50 [1]: 2.94
- CC50 at 48 h [2]: 34.2 µM
- IC50 [3]: 11.6 µM

Compound: COc1ccc(C(/C=C/c2ccccc2)=N/O)cc1
- Ratio CC50/IC50 [1]: 2.42
- CC50 at 48 h [2]: 28.6 µM
- IC50 [3]: 11.8 µM

Compound: Cc1ccc(C(/C=C/c2ccc(F)cc2)=N/O)cc1
- Ratio CC50/IC50 [1]: 1.17
- CC50 at 48 h [2]: 13.2 µM
- IC50 [3]: 11.2 µM
